Results published in ChEMBL document CHEMBL4616716, “ONO-8430506: A Novel Autotaxin Inhibitor That Enhances the Antitumor Effect of Paclitaxel in a Breast Cancer Model” (ACS Med Chem Lett, 2020).
Values belong to the compound of their own block, whether it stands above or below them.

Assays:
[1] = target: T1, Autotaxin (Homo sapiens, UniProt Q13822); test: Inhibition of recombinant human ATX assessed as reduction in choline release using LPC(16:0) as substrate incubated for 15 hrs
Procedure, shortened: (§1)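 Recombinant human ATX with 16:0 LPC as substrate. Single-point inhibition was tested at 30 μM, and IC50 values were determined.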

[2] = Protein binding in rat plasma measured after 4 hrs by LC-MS/MS analysis; assay type: ADME, cell-free; conditions: read-out: PPB (converted)
[3] = target: T1, Autotaxin; test: Inhibition of LysoPLD activity of ATX in human plasma assessed as reduction in choline release using LPC(16:0) as substrate incubated for 15 hrs; assay type: cell-free
Procedure, shortened: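 LysoPLD activity in human plasma with 16:0 LPC as substrate; IC50 determined.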

[4] = AUC in Sprague-Dawley rat at 0.5 mg/kg, po administered as single cassette dosing by LC-MS/MS analysis; assay type: ADME, organism-based; conditions: in vivo
Procedure, shortened: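 Rat cassette dosing, 0.5 mg/kg oral; plasma AUC reported.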

[5] = Protein binding in human plasma measured after 4 hrs by LC-MS/MS analysis; assay type: ADME, cell-free; conditions: read-out: PPB (converted)
[6] = Cmax in Sprague-Dawley rat at 1 mg/kg, po administered as single dose by LC-MS/MS analysis; assay type: ADME, organism-based; parameters: dose 1 mg/kg, route oral; conditions: in vivo
[7] = Clearance in cynomolgus monkey at 0.3 mg/kg, iv administered as single dose by LC-MS/MS analysis; assay type: ADME, organism-based, Macaca fascicularis; conditions: in vivo
[8] = Oral bioavailability in Sprague-Dawley rat at […] administered as single dose by LC-MS/MS analysis; assay type: ADME, organism-based; conditions: in vivo
Procedure, shortened: (§2)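 Single-dose rat PK, 1 mg/kg iv and 3 mg/kg po, n = 3. Plasma clearance was taken from the iv dose. Bioavailability was calculated from the iv and oral doses.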

[9] = Half life in cynomolgus monkey at 0.3 mg/kg, iv administered as single dose by LC-MS/MS analysis; assay type: ADME, organism-based, Macaca fascicularis; conditions: in vivo
[10] = Volume of distribution at steady state in Sprague-Dawley rat at 0.3 mg/kg, iv administered as single dose by LC-MS/MS analysis; assay type: ADME, organism-based; conditions: in vivo, read-out: Vdss
[11] = Cmax in SCID mouse at 1 mg/kg, po administered as single dose by LC-MS/MS analysis; assay type: ADME, organism-based; parameters: dose 1 mg/kg, route oral; conditions: in vivo
[12] = target: T1, Autotaxin; test: In vivo inhibition of lysoPLD activity of ATX in SCID mouse plasma xenografted with human MDA-MB-231 cells at 100 mg/kg, po administered twice daily for 32 days in combination with paclitaxel at 20 mg/kg, ip three times weekly for 5 weeks and measured at 18 hrs post-last dose relative to control; assay type: functional, organism-based
[13] = Clearance in Beagle dog at 0.3 mg/kg, iv administered as single dose by LC-MS/MS analysis; assay type: ADME, organism-based, Canis lupus familiaris; conditions: in vivo
[14] = Cmax in Beagle dog at 1 mg/kg, po administered as single dose by LC-MS/MS analysis; assay type: ADME, organism-based, Canis lupus familiaris; parameters: dose 1 mg/kg, route oral; conditions: in vivo
[15] = Volume of distribution at steady state in cynomolgus monkey at 0.3 mg/kg, iv administered as single dose by LC-MS/MS analysis; assay type: ADME, organism-based, Macaca fascicularis; conditions: in vivo, read-out: Vdss
[16] = Half life in Beagle dog at 0.3 mg/kg, iv administered as single dose by LC-MS/MS analysis; assay type: ADME, organism-based, Canis lupus familiaris; conditions: in vivo
[17] = Half life in Sprague-Dawley rat at 0.3 mg/kg, iv administered as single dose by LC-MS/MS analysis; assay type: ADME, organism-based; conditions: in vivo
[18] = Volume of distribution at steady state in Beagle dog at 0.3 mg/kg, iv administered as single dose by LC-MS/MS analysis; assay type: ADME, organism-based, Canis lupus familiaris; conditions: in vivo, read-out: Vdss
[19] = Clearance in Sprague-Dawley rat at 0.3 mg/kg, iv administered as single dose by LC-MS/MS analysis; assay type: ADME, organism-based; conditions: in vivo
[20] = system: MDA-MB-231; test: Antitumor activity against human MDA-MB-231 cells xenografted in SCID mouse assessed as tumor growth inhibition at 100 mg/kg, po administered twice daily for 32 days and […] relative to control; assay type: functional; conditions: MDA-MB-231, po, read-out: TGI
Procedure, shortened: (§3)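 MDA-MB-231 human breast tumour-bearing mice dosed orally at 30 or 100 mg/kg twice daily for 32 days. Where combined, paclitaxel was given at 20 mg/kg ip three times weekly for 5 weeks. Tumour volume was followed and reported at day 32. Tumour growth inhibition was taken from median tumour volume versus vehicle. Groups of n = 8–9 were compared by Student t test.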

[21] = Cmax in cynomolgus monkey at 1 mg/kg, po administered as single dose by LC-MS/MS analysis; assay type: ADME, organism-based, Macaca fascicularis; parameters: dose 1 mg/kg, route oral; conditions: in vivo
[22] = system: MDA-MB-231; test: (§4) Potentiation of paclitaxel-induced antitumor activity against human MDA-MB-231 cells xenografted in SCID mouse assessed as tumor growth inhibition at 30 mg/kg, po administered twice daily for 32 days in combination with paclitaxel at 20 mg/kg, ip three times weekly for 5 weeks and measured on […] (reference value: 81.5%); assay type: functional; procedure, shortened: as §3
[23] = Half life in Beagle dog at 1 mg/kg, po administered as single dose by LC-MS/MS analysis; assay type: ADME, organism-based, Canis lupus familiaris; conditions: in vivo
[24] = target: T1, Autotaxin; test: In vivo inhibition of lysoPLD activity of ATX in SCID mouse plasma xenografted with human MDA-MB-231 cells at 30 mg/kg, po administered twice daily for 32 days in combination with paclitaxel at 20 mg/kg, ip three times weekly for 5 weeks and measured at 18 hrs post-last dose relative to control; assay type: functional, organism-based
[25] = Oral bioavailability in cynomolgus monkey at 1 mg/kg administered as single dose by LC-MS/MS analysis; assay type: ADME, organism-based, Macaca fascicularis; conditions: in vivo
[26] = system: MDA-MB-231; test: as §4, with “100” for “30”, “and” for “and measured on”; assay type: functional; procedure, shortened: as §3
[27] = Half life in Sprague-Dawley rat at 1 mg/kg, po administered as single dose by LC-MS/MS analysis; assay type: ADME, organism-based; conditions: in vivo
[28] = Half life in SCID mouse at 1 mg/kg, po administered as single dose by LC-MS/MS analysis; assay type: ADME, organism-based; conditions: in vivo
[29] = Oral bioavailability in Beagle dog at 1 mg/kg administered as single dose by LC-MS/MS analysis; assay type: ADME, organism-based, Canis lupus familiaris; conditions: in vivo
[30] = target: T1, Autotaxin; test: Inhibition of recombinant human ATX assessed as reduction in choline release at 30 uM using LPC(16:0) as substrate incubated for 15 hrs relative to control; procedure, shortened: as §1
[31] = Octanol/phosphate buffer partition coefficient, LogD of compound at pH 7.4 mixed for 1 hr using benchtop-rotator followed by further incubation for 1 hr by ESI-LC-MS/MS analysis; assay type: physicochemical
[32] = Metabolic stability in rat hepatocytes assessed as parent compound remaining at 1 uM measured after 2 hrs by LC-MS/MS analysis; assay type: ADME, cell-based, Hepatocyte; conditions: read-out: Stability
Procedure, shortened: (§5)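 Human and rat hepatocyte incubation; percent parent remaining after 2 h.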

[33] = Oral bioavailability in Sprague-Dawley rat at 3 mg/kg by LC-MS/MS analysis; assay type: ADME, organism-based; conditions: in vivo; procedure, shortened: as §2
[34] = Plasma clearance in Sprague-Dawley rat at 1 mg/kg, iv by LC-MS/MS analysis; assay type: ADME, organism-based; procedure, shortened: as §2
[35] = Metabolic stability in human hepatocytes assessed as parent compound remaining at 1 uM measured after 2 hrs by LC-MS/MS analysis; assay type: ADME, cell-based, Hepatocyte; conditions: read-out: Stability; procedure, shortened: as §5

Structure (SMILES): CC(C)(CCC(=O)N1CCc2c(n(Cc3cccc(F)c3)c3ncccc23)C1)CC(=O)O
IC50 [1]: 24 nM

Structure (SMILES): CC(=O)N1CCc2c(n(Cc3ccccc3)c3ncccc23)C1
inhibition [30]: 51.6%

Structure (SMILES): O=C(O)c1ccc(CC(=O)N2CCc3c(n(Cc4cccc(F)c4)c4ncccc34)C2)cc1
IC50 [1]: 28 nM | logD at 1 h [31]: 0.67 | fraction unbound at 4 h [5]: 0.01

Structure (SMILES): O=C(O)CCCCC(=O)N1CCc2c(n(Cc3cccc(F)c3)c3ncccc23)C1
remaining at 2 h, 1 µM [32]: 10% | IC50 [1]: 50 nM | bioavailability [33]: 30% | logD at 1 h [31]: 0.51 | clearance [34]: 7.5 mL/min/kg | remaining at 2 h, 1 µM [35]: 29%

Structure (SMILES): O=C(O)c1cccc(CC(=O)N2CCc3c(n(Cc4cccc(F)c4)c4ncccc34)C2)c1
IC50 [1]: 100 nM | fraction unbound at 4 h [5]: 0.011

Structure (SMILES): O=C(O)CCCCC(=O)N1CCc2c(n(Cc3ccccc3)c3ncccc23)C1
IC50 [1]: 240 nM

Now from value to compound, other results behind:

fraction unbound at 4 h [2]: 0.061 | IC50 [1]: 11 nM | IC50 [3]: 7.9 nM | AUC [4]: 500 ng·h/mL | fraction unbound at 4 h [5]: 0.008
Structure (SMILES): O=C(CC12CCC(C(=O)O)(CC1)C2)N1CCc2c(n(Cc3ccc(F)cc3F)c3ncccc23)C1

Cmax [6]: 261 ng/mL | clearance [7]: 5.8 mL/min/kg | bioavailability [8]: 51.6% | half-life [9]: 474 min | Vd [10]: 1.47 L/kg | Cmax [11]: 124 ng/mL | inhibition [12]: 99.3% | fraction unbound at 4 h [2]: 0.049 | IC50 [1]: 10 nM | clearance [13]: 4.7 mL/min/kg | Cmax [14]: 1670 ng/mL | Vd [15]: 2.27 L/kg | half-life [16]: 534 min | half-life [17]: 204 min | Vd [18]: 1.86 L/kg | clearance [19]: 8.2 mL/min/kg | Cmax [21]: 63 ng/mL | half-life [23]: 354 min | inhibition [24]: 97.1% | bioavailability [25]: 30.8% | IC50 [3]: 5.5 nM | AUC [4]: 842 ng·h/mL | half-life [27]: 150 min | fraction unbound at 4 h [5]: 0.01 | half-life [28]: 324 min | bioavailability [29]: 71.1%
Structure (SMILES): O=C(CC12CCC(C(=O)O)(CC1)C2)N1CCc2c(n(Cc3ccc(F)cc3)c3ncccc23)C1
inhibition in vivo at 100 mg/kg [20]: 14.7% | TGI [22]: 91.2% | TGI [26]: 95.5%

fraction unbound at 4 h [2]: 0.039 | IC50 [1]: 22 nM | IC50 [3]: 25 nM | AUC [4]: 677 ng·h/mL | fraction unbound at 4 h [5]: 0.009
Structure (SMILES): C[C@]1(C(=O)O)CC[C@H](CC(=O)N2CCc3c(n(Cc4ccc(F)cc4F)c4ncccc34)C2)CC1

fraction unbound at 4 h [2]: 0.054 | IC50 [1]: 12 nM | IC50 [3]: 6.1 nM | AUC [4]: 420 ng·h/mL | fraction unbound at 4 h [5]: 0.014
Structure (SMILES): O=C(CC12CCC(C(=O)O)(CC1)CC2)N1CCc2c(n(Cc3ccc(F)cc3)c3ncccc23)C1
